Data on three molecules can be found in ChEMBL document CHEMBL1125815, “2-Phenyl-3H-imidazo[4,5-b]pyridine-3-acetamides as non-benzodiazepine anticonvulsants and anxiolytics” (J Med Chem, 1991).

Data set [1] deals with GABA-A receptor; anion channel. Description: Displacement of [3H]flunitrazepam from GABA-A benzodiazepine receptor of rat cerebral cortex membrane. The class given is tissue-based. In short, it runs like this: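 Rat cerebral cortex P2+P3 membranes (fresh tissue, two freeze-thaw-wash cycles to remove endogenous GABA), 0.4 mg protein. Incubated with 1 nM [3H]flunitrazepam and six concentrations (1 × 10^-5 – 1 × 10^-10 M) for 30 min at 4 °C. Filtered on GF/b filters and counted. […] IC50 from log-logit regression, mean of replicates.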
Background: In a radioligand displacement assay an active substance lowers the binding of a labelled ligand.

Data set [2] is filed under the species Rattus norvegicus. The data set is described as follows: Anxiolytic activity by vogel punished drinking test in rats. Format: functional. As to conditions: read-out: MED. A digest of the protocol: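 Modified Vogel conflict test. Rats were water-deprived for 48 h with food available. A drinkometer delivered a 0.65 mA shock after every 20th lick during a 3-min session starting at the first shock. Total shocks were compared with vehicle-treated rats by Dunnett's t test. Minimal effective dose reported in mg/kg ip.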

For data set [3], the species on record is Rattus norvegicus. Description: Ratio of IC50 values for [3H]-Ro- 15-1788 binding in absence and presence of added GABA (rat cerebral cortex). Format: functional. In short, it runs like this:
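Rat cerebral cortex membranes. IC50 for displacement of [3H]Ro 15-1788 was measured without and with excess added GABA. The ratio of the two IC50 values served as the index of agonist efficacy.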

Data set [4] is filed under the species Mus musculus. Description: Potentiation of ethanol (EtOH) induced sleep time in mice. The class given is functional. As to conditions: read-out: MED. In short, it runs like this: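 Compound given orally; the minimal effective dose (mg/kg po) for potentiating ethanol-induced sleep time in mice was reported.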
The species entered for data set [5] is Mus musculus. The data set is described as follows: Anxiolytic activity by light/dark exploratory behavioral test in mice. Format: functional. As to conditions: for minimal effective dose: read-out: MED. In short, it runs like this:
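Mice were dosed 30 min before testing, then placed individually in a two-compartment light/dark activity chamber and left undisturbed for 5 min. Time spent in each compartment was compared with vehicle-treated mice by Dunnett's t test. Minimal effective dose and sedative dose reported in mg/kg ip.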

Data set [6] is filed under the species Mus musculus. The data set is described as follows: (§1) Neurotoxicity against mice in rotarod test. Format: toxicity, organism-based. As to conditions: in vivo. In short, it runs like this: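 Groups of five randomly selected mice were dosed 30 min before being placed on a knurled 28-mm rod rotating at 6 rpm. Failure to stay on the rod for 1 min was scored as neurotoxic. ED50 (mg/kg ip) and confidence limits came from probit analysis.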
For orientation: In the rotarod test animals must keep their balance on a rotating rod.

The species entered for data set [7] is Mus musculus. Description: Anticonvulsant activity against pentylenetetrazole-induced clonic seizures in mice. The class given is functional. As to conditions: Mus musculus; read-out: ED50. In short, it runs like this:
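Female adult ICR mice, groups of eight, given test compound ip (100 mg/kg screen) in 0.5% aqueous methylcellulose or vehicle. Challenged 30 min later with pentyletetrazole 80 mg/kg sc and scored for clonic seizures.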

The species entered for data set [8] is Mus musculus. Description: Compound was tested for anticonvulsant activity against maximal electroshock-induced […] seizures in mice at 50mA, 200 ms. Format: functional.
For data set [9], the system named is Mus musculus. Description: Compound was tested for anticonvulsant activity against bicuculline-induced clonic seizures in mice at 2.7 mg/kg sc. Format: functional. As to conditions: route subcutaneous.
Data set [10] is described as follows: as §1. Format: toxicity, organism-based. As to conditions: mouse, in vivo. In short, it runs like this:
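Mice in groups of five, dosed ip 30 min before being placed on a knurled 28 mm rod rotating at 6 rpm. Failure to stay on for 1 min was scored as neurotoxic. ED50 and confidence limits were obtained by probit analysis.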

Data set [11] concerns Mus musculus. Description: Anticonvulsant activity against picrotoxin-induced clonic seizures in mice at 3.2 mg/kg sc. The class given is functional. As to conditions: route subcutaneous.
In data set [12] the test system is Mus musculus. The data set is described as follows: Compound was tested for anticonvulsant activity against pentylenetetrazole-induced clonic seizures in mice at dose 80 mg/kg.

Molecules are shown by their SMILES. Where only a bound is given, the exact number is not on record here.

Broadly, the IC50 is the concentration that gives 50% inhibition. Higher therefore signals lower potency. Usually ED50 stands for the dose at which the effect has come halfway, by size or by number of responders. By TD50 is commonly meant the dose at which the toxic effect under study appears in half of the subjects. Low readings indicate harm at a small dose, high ones harm only at a large dose.

`Cc1ccc(-c2nc3ccc(Cl)nc3n2CC(=O)N(C)C)cc1` came in with an IC50 in data set [1] of 0.15 µM. The minimal effective dose in the data set filed under Rattus norvegicus [2] amounted to 1 mg/kg; in the data set listed under Mus musculus [4], 10 mg/kg; in the data set listed under Mus musculus [5], 0.1 mg/kg. Moreover, in the data set listed under Rattus norvegicus [3], the GABA shift is given as 3.06. Besides, in the data set filed under Mus musculus [5], the Sedative dose turned out to be 5.62 mg/kg. In addition, the median effective dose (ED50) in the data set filed under Mus musculus [6] worked out at 15.2 mg/kg; in the data set filed under Mus musculus [7], 2.7 mg/kg.
As for `NC(=O)Cn1c(-c2ccc(Cl)cc2)nc2cccnc21`, in data set [1], the IC50 came to 8 µM. The ED50 in the data set filed under Mus musculus [8] stood at 329 mg/kg; in the data set on Mus musculus [9] it was 174 mg/kg; in the data set with Mus musculus [11], 211 mg/kg; in the data set filed under Mus musculus [7] it was 4.1 mg/kg. Moreover, the TD50 in data set [10] was more than 1000 mg/kg.
For the molecule `CN1C(=O)CN=C(c2ccccc2)c2cc(Cl)ccc21` [DIAZEPAM], the minimal effective dose was found to be 1 mg/kg in the data set filed under Rattus norvegicus [2], 2.5 mg/kg in the data set filed under Mus musculus [4] and 1 mg/kg in the data set listed under Mus musculus [5]. The ED50 in the data set on Mus musculus [12] stood at 0.2 mg/kg; in the data set filed under Mus musculus [6], 1.7 mg/kg; in the data set filed under Mus musculus [7] it was 0.9 mg/kg. Further, the Sedative dose in the data set filed under Mus musculus [5] was 10 mg/kg.
